Reference: ChEMBL document CHEMBL1154252, “Nitric oxide scavenging lignans from Vitex negundo seeds” (J Nat Prod, 2009)

What was measured:
RAW264.7 [1] = experiment: Antiinflammatory activity against mouse RAW264.7 cells assessed as inhibition of LPS-induced nitric oxide production at 1 uM after 24 hrs by Griess reagent method; type: functional; conditions: RAW264.7, 24 h
In short: (§1)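 RAW 264.7 macrophages seeded at 10^5 cells/well, co-incubated with compound and LPS (1 µg/mL) for 24 h. Nitrite in supernatant measured by Griess reagent: supernatant mixed in turn with 1% sulfanilamide and 0.1% naphthylethylenediamine in 2.5% phosphoric acid, absorbance read at 548 nm. n = 4, mean ± SD; L-nitroarginine as positive control, LPS alone as negative control.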

RAW264.7 [2] = experiment: Antiinflammatory activity against mouse RAW264.7 cells assessed as inhibition of LPS-induced nitric oxide production after 24 hrs by Griess reagent method; type: functional, cell-based; conditions: RAW264.7, 24 h; in short: as §1
RAW264.7 [3] = experiment: Cytotoxicity against LPS-stimulated mouse RAW264.7 cells up to 1 uM after 24 hrs by MTT assay; type: cell-based; conditions: raw264.7, 24 h
In short: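 After supernatant removal for Griess assay, LPS-treated RAW 264.7 cells given fresh medium with 2 mg/mL MTT. Incubated 3 h at 37 °C, 5% CO2. Formazan dissolved in DMSO and absorbance measured at 570 nm.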

Row | Compound | IC50 (RAW264.7 [2]) | inhibition at 1 µM (RAW264.7 [1]) | Activity (RAW264.7 [3])
1 | COc1cc([C@H]2c3cc(O)c(OC)cc3C=C(C=O)[C@@H]2CO)ccc1O | 3540 nM | 34.4% | Non-toxic
2 | N=C(NCCC[C@H](N)C(=O)O)N[N+](=O)[O-] [NITROARGININE] | 43600 nM | 2.53% | –
3 | COc1cc(-c2c3c(cc4cc(OC)c(O)cc24)C(=O)NC3)ccc1O [VITEDOAMINE A] | 1530 nM | 43.3% | Non-toxic
4 | COc1cc(-c2c3c(cc4cc(OC)c(O)cc24)CNC3=O)ccc1O [VITEDOAMINE B] | 870 nM | 56.2% | Non-toxic
5 | COc1cc([C@H]2c3cc(O)c(O)cc3C=C(C=O)[C@@H]2CO)ccc1O [VITEXDOIN A] | 380 nM | 67% | Non-toxic
6 | COc1cc(-c2cc(C=O)cc3ccc(O)c(OC)c23)ccc1O [VITEXDOIN B] | 200 nM | 80.8% | Non-toxic
7 | COc1cc(-c2c(C=O)ccc3cc(OC)c(O)cc23)ccc1O [VITEXDOIN C] | 570 nM | 61.7% | Non-toxic

Second part, led by results:

Row | IC50 (RAW264.7 [2]) | Compound | inhibition at 1 µM (RAW264.7 [1]) | Activity (RAW264.7 [3])
8 | 130 nM | COc1cc(-c2c(C=O)c(O)cc3cc(OC)c(O)cc23)ccc1O [VITEXDOIN D] | 91.1% | Non-toxic
9 | 150 nM | COc1cc(-c2cc(C=O)c(O)c3cc(OC)c(O)cc23)ccc1O [VITEXDOIN E] | 84.2% | Non-toxic
10 | 500 nM | COc1cc(-c2cc(C=O)cc3cc(OC)c(O)cc23)ccc1O [VITROFOLAL E] | 63.2% | –
11 | 110 nM | COc1cc(-c2c(O)c(C=O)cc3cc(OC)c(O)cc23)ccc1O [VITROFOLAL F] | 95.8% | Non-toxic
